Reference: ChEMBL document CHEMBL1142098, “A xanthocillin-like alkaloid from the insect pathogenic fungus Cordyceps brunnearubra BCC 1395” (J Nat Prod, 2007)
The source made the active and inactive calls. The rule behind the calls is not given here.

Tests used:
Plasmodium falciparum = experiment: Antimalarial activity against multidrug-resistant Plasmodium falciparum K1; format: functional, organism-based
Summary of the method: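 Microculture radioisotope assay against the multidrug-resistant K1 strain of P. falciparum, with IC50 read out. Dihydroartemisinin was run as the reference standard in the same assay system.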

[1] = Cytotoxicity against human BC cells upto 56 uM; format: cell-based; details: for Activity: human, bc
Summary of the method: (§1)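 Cytotoxicity was measured by a colorimetric method on purified compounds. The cells were human epidermoid carcinoma (KB), human breast cancer (BC), human lung cancer (NCI-H187) and African green monkey kidney fibroblast (Vero) cells.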

KB = experiment: Cytotoxicity against human KB cells upto 56 uM; format: cell-based; summary of the method: as §1
[2] = Cytotoxicity against human NCI-H187 cells upto 56 uM; format: cell-based; summary of the method: as §1
Vero = experiment: Cytotoxicity against Vero cells upto 140 uM; format: cell-based; details: chlorocebus sabaeus; summary of the method: as §1

Row | SMILES | IC50 (Plasmodium falciparum) | IC50 ([1]; Homo sapiens, BC) | Activity (KB) | Activity [2] | Activity (Vero) | Activity (Plasmodium falciparum) | Activity [1]
1 | O=CNC(=C\c1ccc(O)c(O)c1)/C(=C/c1ccc(O)c(O)c1)NC=O [CORDYFORMAMIDE] | 18 µM | 39 µM | Not Active | Not Active | Not Active | – | –
2 | COc1ccc(/C=C(/C(=C/c2ccc(OC)c(OC)c2)N(C)C=O)N(C)C=O)cc1OC | – | – | Not Active | Not Active | Not Active | inactive | Not Active
3 | CC(=O)O/C=N/C(=C\c1ccc(OC(C)=O)c(OC(C)=O)c1)C(=C/c1ccc(OC(C)=O)c(OC(C)=O)c1)/N=C/OC(C)=O | – | – | Not Active | Not Active | Not Active | inactive | Not Active
4 | C[C@H]1[C@@H](O)O[C@@H]2O[C@@]3(C)CC[C@H]4[C@H](C)CC[C@@H]1[C@@]24OO3 [ARTENIMOL] | 0.0042 µM | – | – | – | – | – | –
